Columns and labels:
Staphylococcus aureus [1] = experiment: Antibacterial activity against multidrug-resistant Staphylococcus aureus NCTC 10442 cultured in MHB medium assessed as reduction in bacterial growth incubated for 24 hrs by microdilution susceptibility test; assay type: functional; conditions: NCTC 10442, 24 h
In short: (§1)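 Broth microdilution per CLSI M07-A9 (modified). Working solutions made from concentrated DMSO stocks kept at r.t., diluted in double-distilled water, final DMSO <1%. Inoculum 1–1.2 x 10⁶ cells/mL in Mueller-Hinton broth, mixed 1:1 with compound. 37 °C, 24 h, four parallels. Read as OD₆₀₀. Where precipitation left residual OD, the point of major OD decrease was taken as the inhibitory concentration.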

Enterococcus faecium [2] = experiment: Antibacterial activity against multidrug-resistant Enterococcus faecium 50901530 cultured in BHIB medium assessed as reduction in bacterial growth incubated for 24 hrs by microdilution susceptibility test; assay type: functional; conditions: Enterococcus faecium, 50901530, 24 h
In short: (§2)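 Enterococci grown in Brain Heart Infusion broth, otherwise broth microdilution per CLSI M07-A9 (modified). Concentrated DMSO stocks kept at r.t. and diluted in double-distilled water, final DMSO <1%. Inoculum 1–1.2 x 10⁶ cells/mL mixed 1:1 with compound. 37 °C, 24 h, four parallels. OD₆₀₀ read-out, lowest concentration with no growth.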

Staphylococcus aureus [3] = experiment: Antibacterial activity against multidrug-resistant Staphylococcus aureus WIS cultured in MHB medium assessed as reduction in bacterial growth incubated for 24 hrs by microdilution susceptibility test; assay type: functional; in short: as §1
Escherichia coli [4] = experiment: Antibacterial activity against multidrug-resistant Escherichia coli 50676002 producing New Delhi metallo-beta-lactamase-1 cultured in MHB medium assessed as reduction in bacterial growth incubated for 24 hrs by microdilution susceptibility test; assay type: functional; conditions: Escherichia coli, 50676002, 24 h; in short: as §1
Staphylococcus aureus [5] = experiment: Antibacterial activity against multidrug-resistant Staphylococcus aureus IHT 99040 cultured in MHB medium assessed as reduction in bacterial growth incubated for 24 hrs by microdilution susceptibility test; assay type: functional; conditions: IHT 99040, 24 h; in short: as §1
Staphylococcus aureus [6] = experiment: Antibacterial activity against multidrug-resistant Staphylococcus aureus 85/2082 cultured in MHB medium assessed as reduction in bacterial growth incubated for 24 hrs by microdilution susceptibility test; assay type: functional; conditions: 85/2082, 24 h; in short: as §1
Acinetobacter baumannii [7] = experiment: Antibacterial activity against multidrug-resistant Acinetobacter baumannii K55-13 producing oxcillinase-24 cultured in MHB medium assessed as reduction in bacterial growth incubated for 24 hrs by microdilution susceptibility test; assay type: functional; conditions: K55-13, 24 h; in short: as §1
Staphylococcus aureus [8] = experiment: Antibacterial activity against multidrug-resistant Staphylococcus aureus N315 cultured in MHB medium assessed as reduction in bacterial growth incubated for 24 hrs by microdilution susceptibility test; assay type: functional; conditions: N315, 24 h; in short: as §1
Pseudomonas aeruginosa [9] = experiment: Antibacterial activity against multidrug-resistant Pseudomonas aeruginosa K44-24 producing imipenem-type carbapenemase-14 cultured in MHB medium assessed as reduction in bacterial growth incubated for 24 hrs by microdilution susceptibility test; assay type: functional; conditions: K44-24, 24 h; in short: as §1
Klebsiella pneumoniae [10] = experiment: Antibacterial activity against multidrug-resistant Klebsiella pneumoniae 50667959 producing Verona integron encoded metallo beta-lactamse-1 cultured in MHB medium assessed as reduction in bacterial growth incubated for 24 hrs by microdilution susceptibility test; assay type: functional; conditions: Klebsiella pneumoniae, 50667959, 24 h; in short: as §1
Klebsiella pneumoniae [11] = experiment: Antibacterial activity against multidrug-resistant Klebsiella pneumoniae 50625602 producing oxcillinase-245 cultured in MHB medium assessed as reduction in bacterial growth incubated for 24 hrs by microdilution susceptibility test; assay type: functional; conditions: Klebsiella pneumoniae, 50625602, 24 h; in short: as §1
[12] = Selectivity index, ratio of EC50 for hemolytic activity against human RBC to MIC for antibacterial activity against Staphylococcus aureus ATCC 9144; assay type: toxicity; conditions: human red blood cells (RBC)
In short: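 Selectivity index is the RBC haemolysis EC50 divided by the MIC against the E. coli or S. aureus reference strain.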

Acinetobacter baumannii [13] = experiment: Antibacterial activity against multidrug-resistant Acinetobacter baumannii K12-21 producing oxcillinase-58 cultured in MHB medium assessed as reduction in bacterial growth incubated for 24 hrs by microdilution susceptibility test; assay type: functional; conditions: K12-21, 24 h; in short: as §1
Klebsiella pneumoniae [14] = experiment: Antibacterial activity against multidrug-resistant Klebsiella pneumoniae K47-25 producing carbapenemase-2 cultured in MHB medium assessed as reduction in bacterial growth incubated for 24 hrs by microdilution susceptibility test; assay type: functional; conditions: K47-25, 24 h; in short: as §1
Pseudomonas aeruginosa [15] = experiment: Antibacterial activity against multidrug-resistant Pseudomonas aeruginosa K34-73 producing Verona integron encoded metallo beta-lactamse-4 cultured in MHB medium assessed as reduction in bacterial growth incubated for 24 hrs by microdilution susceptibility test; assay type: functional; conditions: K34-73, 24 h; in short: as §1
Klebsiella pneumoniae [16] = experiment: Antibacterial activity against multidrug-resistant Klebsiella pneumoniae 50531633 producing New Delhi metallo-beta-lactamase-1 and oxcillinase-181 cultured in MHB medium assessed as reduction in bacterial growth incubated for 24 hrs by microdilution susceptibility test; assay type: functional; conditions: Klebsiella pneumoniae, 50531633, 24 h; in short: as §1
Escherichia coli [17] = experiment: Antibacterial activity against multidrug-resistant Escherichia coli 50739822 producing New Delhi metallo-beta-lactamase-1 cultured in MHB medium assessed as reduction in bacterial growth incubated for 24 hrs by microdilution susceptibility test; assay type: functional; conditions: Escherichia coli, 50739822, 24 h; in short: as §1
Enterococcus faecium [18] = experiment: Antibacterial activity against multidrug-resistant Enterococcus faecium K36-18 cultured in BHIB medium assessed as reduction in bacterial growth incubated for 24 hrs by microdilution susceptibility test; assay type: functional; conditions: K36-18, 24 h; in short: as §2
Acinetobacter baumannii [19] = experiment: Antibacterial activity against multidrug-resistant Acinetobacter baumannii K44-35 producing oxcillinase-23 cultured in MHB medium assessed as reduction in bacterial growth incubated for 24 hrs by microdilution susceptibility test; assay type: functional; conditions: K44-35, 24 h; in short: as §1
Pseudomonas aeruginosa [20] = experiment: Antibacterial activity against Pseudomonas aeruginosa PA01 DSM 19880 (ATCC 15692) cultured in MHB medium assessed as no bacterial growth incubated at 37 degC for 24 hrs by microdilution susceptibility test; assay type: functional; conditions: PAO1 DSM 19880 (ATCC 15692)
In short: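 Broth microdilution per CLSI M07-A9 with modifications. Inoculum about 2.5–3 x 10⁴ cells/mL in Mueller-Hinton broth, mixed 1:1 with test derivative. DMSO stocks diluted in double-distilled water, final DMSO <1%. Incubation 24 h at 37 °C (20 °C for C. glutamicum). Growth and sterility controls included; oxytetracycline reference.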

Klebsiella pneumoniae [21] = experiment: Antibacterial activity against multidrug-resistant Klebsiella pneumoniae K66-45 producing New Delhi metallo-beta-lactamase-1 cultured in MHB medium assessed as reduction in bacterial growth incubated for 24 hrs by microdilution susceptibility test; assay type: functional; conditions: K66-45, 24 h; in short: as §1
Escherichia coli [22] = experiment: Antibacterial activity against multidrug-resistant Escherichia coli 50857972 producing imipenem-type carbapenemase-26 cultured in MHB medium assessed as reduction in bacterial growth incubated for 24 hrs by microdilution susceptibility test; assay type: functional; conditions: Escherichia coli, 50857972, 24 h; in short: as §1
Enterococcus faecium [23] = experiment: Antibacterial activity against multidrug-resistant Enterococcus faecium 50673722 cultured in BHIB medium assessed as reduction in bacterial growth incubated for 24 hrs by microdilution susceptibility test; assay type: functional; conditions: Enterococcus faecium, 50673722, 24 h; in short: as §2

NCCNCC(CN)(Cc1cc(C(F)(F)F)cc(C(F)(F)F)c1)Cc1cc(C(F)(F)F)cc(C(F)(F)F)c1
16 µg/mL: MIC (Klebsiella pneumoniae [14])
32 µg/mL: MIC (Pseudomonas aeruginosa [9]) | MIC (Pseudomonas aeruginosa [15])
6: selectivity ratio [12]
4 µg/mL: MIC (Pseudomonas aeruginosa [20]) | MIC (Enterococcus faecium [23])
8 µg/mL: MIC (Staphylococcus aureus [1]) | MIC (Enterococcus faecium [2]) | MIC (Staphylococcus aureus [3]) | MIC (Escherichia coli [4]) | MIC (Staphylococcus aureus [5]) | MIC (Staphylococcus aureus [6]) | MIC (Acinetobacter baumannii [7]) | MIC (Staphylococcus aureus [8]) | MIC (Klebsiella pneumoniae [10]) | MIC (Klebsiella pneumoniae [11]) | MIC (Acinetobacter baumannii [13]) | MIC (Klebsiella pneumoniae [16]) | MIC (Escherichia coli [17]) | MIC (Enterococcus faecium [18]) | MIC (Acinetobacter baumannii [19]) | MIC (Klebsiella pneumoniae [21]) | MIC (Escherichia coli [22])

NCCNCC(CN)(Cc1ccccc1Br)Cc1ccccc1Br
13: selectivity ratio [12]
32 µg/mL: MIC (Pseudomonas aeruginosa [9]) | MIC (Pseudomonas aeruginosa [15])
16 µg/mL: MIC (Staphylococcus aureus [1]) | MIC (Enterococcus faecium [2]) | MIC (Escherichia coli [4]) | MIC (Acinetobacter baumannii [7]) | MIC (Klebsiella pneumoniae [10]) | MIC (Klebsiella pneumoniae [11]) | MIC (Acinetobacter baumannii [13]) | MIC (Klebsiella pneumoniae [14]) | MIC (Klebsiella pneumoniae [16]) | MIC (Escherichia coli [17]) | MIC (Enterococcus faecium [18]) | MIC (Acinetobacter baumannii [19]) | MIC (Pseudomonas aeruginosa [20]) | MIC (Klebsiella pneumoniae [21]) | MIC (Escherichia coli [22]) | MIC (Enterococcus faecium [23])
8 µg/mL: MIC (Staphylococcus aureus [3]) | MIC (Staphylococcus aureus [5]) | MIC (Staphylococcus aureus [6]) | MIC (Staphylococcus aureus [8])

N#CC(Cc1cc(C(F)(F)F)cc(C(F)(F)F)c1)(Cc1cc(C(F)(F)F)cc(C(F)(F)F)c1)C(=O)NCCN
> 32 µg/mL: MIC (Escherichia coli [4]) | MIC (Acinetobacter baumannii [7]) | MIC (Staphylococcus aureus [8]) | MIC (Pseudomonas aeruginosa [9]) | MIC (Klebsiella pneumoniae [10]) | MIC (Klebsiella pneumoniae [11]) | MIC (Acinetobacter baumannii [13]) | MIC (Klebsiella pneumoniae [14]) | MIC (Pseudomonas aeruginosa [15]) | MIC (Klebsiella pneumoniae [16]) | MIC (Escherichia coli [17]) | MIC (Acinetobacter baumannii [19]) | MIC (Klebsiella pneumoniae [21]) | MIC (Escherichia coli [22])
32 µg/mL: MIC (Staphylococcus aureus [1]) | MIC (Staphylococcus aureus [6])
8 µg/mL: MIC (Enterococcus faecium [18])
16 µg/mL: MIC (Enterococcus faecium [2]) | MIC (Staphylococcus aureus [3]) | MIC (Staphylococcus aureus [5]) | MIC (Enterococcus faecium [23])
18: selectivity ratio [12]
64 µg/mL: MIC (Pseudomonas aeruginosa [20])

NCCNC(=O)C(CN)(Cc1ccc(F)c2ccccc12)Cc1ccc(F)c2ccccc12
8 µg/mL: MIC (Staphylococcus aureus [1]) | MIC (Escherichia coli [4]) | MIC (Staphylococcus aureus [6]) | MIC (Klebsiella pneumoniae [10]) | MIC (Klebsiella pneumoniae [11]) | MIC (Klebsiella pneumoniae [16]) | MIC (Pseudomonas aeruginosa [20]) | MIC (Klebsiella pneumoniae [21]) | MIC (Escherichia coli [22])
> 32 µg/mL: MIC (Acinetobacter baumannii [19])
32 µg/mL: MIC (Acinetobacter baumannii [7]) | MIC (Pseudomonas aeruginosa [9]) | MIC (Acinetobacter baumannii [13]) | MIC (Klebsiella pneumoniae [14]) | MIC (Pseudomonas aeruginosa [15])
16 µg/mL: MIC (Enterococcus faecium [2]) | MIC (Staphylococcus aureus [3]) | MIC (Staphylococcus aureus [5]) | MIC (Staphylococcus aureus [8]) | MIC (Escherichia coli [17]) | MIC (Enterococcus faecium [18]) | MIC (Enterococcus faecium [23])
19: selectivity ratio [12]

NCCNCC(CN)(Cc1cc(Br)cc(Br)c1)Cc1cc(Br)cc(Br)c1
16 µg/mL: MIC (Pseudomonas aeruginosa [9]) | MIC (Klebsiella pneumoniae [10]) | MIC (Klebsiella pneumoniae [11]) | MIC (Acinetobacter baumannii [13]) | MIC (Pseudomonas aeruginosa [15])
8 µg/mL: MIC (Staphylococcus aureus [3]) | MIC (Escherichia coli [4]) | MIC (Staphylococcus aureus [5]) | MIC (Staphylococcus aureus [6]) | MIC (Acinetobacter baumannii [7]) | MIC (Klebsiella pneumoniae [14]) | MIC (Klebsiella pneumoniae [16]) | MIC (Escherichia coli [17]) | MIC (Enterococcus faecium [18]) | MIC (Acinetobacter baumannii [19]) | MIC (Klebsiella pneumoniae [21]) | MIC (Escherichia coli [22])
4 µg/mL: MIC (Staphylococcus aureus [1]) | MIC (Enterococcus faecium [2]) | MIC (Staphylococcus aureus [8]) | MIC (Pseudomonas aeruginosa [20]) | MIC (Enterococcus faecium [23])
12: selectivity ratio [12]

— ChEMBL document CHEMBL4311965, “Antimicrobial activity of amphipathic α,α-disubstituted β-amino amide derivatives against ESBL - CARBA producing multi-resistant bacteria; effect of halogenation, lipophilicity and cationic character” (Eur J Med Chem, 2019)
